Laboratory results: ChEMBL document CHEMBL1129030, “Potent, selective, orally active 3-oxo-1,4-benzodiazepine GPIIb/IIIa integrin antagonists” (J Med Chem, 1996)
Values joined by “and” are separate entries in the source; they are usually repeats but may differ in a detail not shown here. Equal values may be shown once.

Legend:
Homo sapiens = species on record: Homo sapiens; assay: In vitro Inhibitory activity against patelet aggregation in human platelet-rich plasma induced by ADP; format: functional
[1] = target: Integrin alpha-IIb/beta-3 (Homo sapiens, UniProt P05106+P08514); assay: Inhibition of binding to purified integrin alphaIIb-beta3 of human platelets
Canis familiaris [2] = assay: Ex vivo inhibition of platelet aggregation in canine whole blood/collagen at a dose of 0.3 mg/kg after i.v. administration; range is 90-100; format: functional; settings: Canis lupus familiaris, route intravenous
Summary of the method: (§1)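 Conscious dogs dosed either by intravenous bolus or by short intraduodenal infusion through a catheter, at 0.3–3 mg/kg. Blood was drawn serially for up to 390 min. Platelet aggregation was measured ex vivo in collagen-stimulated canine whole blood. The readouts were maximal % inhibition, time to maximal inhibition, duration of maximal inhibition, and % inhibition at 390 min.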

Canis familiaris [3] = species on record: Canis familiaris; assay: Time required for maximal inhibition of platelet aggregation in canine; format: functional, Canis lupus familiaris; summary of the method: as §1
Canis familiaris [4] = assay: Ex vivo inhibition of platelet aggregation in canine whole blood/collagen at a dose of 0.3 mg/kg after i.d. administration; […]; format: functional; settings: Canis lupus familiaris, route intraduodenal; summary of the method: as §1
Canis familiaris [5] = species on record: Canis familiaris; assay: Duration for maximal inhibition of platelet aggregation in canine; format: functional, Canis lupus familiaris; summary of the method: as §1
Canis familiaris [6] = assay: Ex vivo inhibition of platelet aggregation in canine whole blood/collagen at a dose of 3 mg/kg after i.d. administration; range is 90-100; format: functional; settings: Canis lupus familiaris, route intraduodenal; summary of the method: as §1
Canis familiaris [7] = assay: Ex vivo inhibition of platelet aggregation in canine whole blood/collagen at a dose of 0.3 mg/kg after i.v. administration at 390 min; format: functional; settings: Canis lupus familiaris, 6.5 h, route intravenous; summary of the method: as §1
Canis familiaris [8] = assay: Ex vivo inhibition of platelet aggregation in canine whole blood/collagen at a dose of 0.3 mg/kg after i.d. administration at 390 min; format: functional; settings: Canis lupus familiaris, 6.5 h, route intraduodenal; summary of the method: as §1

Chain of Integrin alpha-IIb/beta-3 (P05106 27-788 limits assumed): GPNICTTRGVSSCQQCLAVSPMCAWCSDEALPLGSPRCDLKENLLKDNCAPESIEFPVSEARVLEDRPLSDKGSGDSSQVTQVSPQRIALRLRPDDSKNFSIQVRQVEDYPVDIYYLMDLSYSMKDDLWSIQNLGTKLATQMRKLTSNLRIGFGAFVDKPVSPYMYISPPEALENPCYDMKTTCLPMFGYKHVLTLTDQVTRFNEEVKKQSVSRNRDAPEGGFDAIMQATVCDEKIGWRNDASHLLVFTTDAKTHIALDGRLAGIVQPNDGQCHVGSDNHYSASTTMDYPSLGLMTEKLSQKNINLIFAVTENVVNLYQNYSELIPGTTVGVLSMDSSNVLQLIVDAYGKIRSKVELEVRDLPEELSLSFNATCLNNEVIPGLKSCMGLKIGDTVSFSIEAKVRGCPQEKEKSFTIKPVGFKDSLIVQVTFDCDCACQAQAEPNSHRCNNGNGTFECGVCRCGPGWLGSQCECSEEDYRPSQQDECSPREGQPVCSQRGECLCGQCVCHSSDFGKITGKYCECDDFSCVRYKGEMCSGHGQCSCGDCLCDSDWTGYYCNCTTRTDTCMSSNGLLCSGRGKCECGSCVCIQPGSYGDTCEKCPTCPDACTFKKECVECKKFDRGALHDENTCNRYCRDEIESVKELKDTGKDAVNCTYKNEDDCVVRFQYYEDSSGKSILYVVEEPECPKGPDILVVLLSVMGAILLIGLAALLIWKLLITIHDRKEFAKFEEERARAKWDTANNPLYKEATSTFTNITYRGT
Chain of Integrin alpha-IIb/beta-3 (P08514 32-887 limits assumed): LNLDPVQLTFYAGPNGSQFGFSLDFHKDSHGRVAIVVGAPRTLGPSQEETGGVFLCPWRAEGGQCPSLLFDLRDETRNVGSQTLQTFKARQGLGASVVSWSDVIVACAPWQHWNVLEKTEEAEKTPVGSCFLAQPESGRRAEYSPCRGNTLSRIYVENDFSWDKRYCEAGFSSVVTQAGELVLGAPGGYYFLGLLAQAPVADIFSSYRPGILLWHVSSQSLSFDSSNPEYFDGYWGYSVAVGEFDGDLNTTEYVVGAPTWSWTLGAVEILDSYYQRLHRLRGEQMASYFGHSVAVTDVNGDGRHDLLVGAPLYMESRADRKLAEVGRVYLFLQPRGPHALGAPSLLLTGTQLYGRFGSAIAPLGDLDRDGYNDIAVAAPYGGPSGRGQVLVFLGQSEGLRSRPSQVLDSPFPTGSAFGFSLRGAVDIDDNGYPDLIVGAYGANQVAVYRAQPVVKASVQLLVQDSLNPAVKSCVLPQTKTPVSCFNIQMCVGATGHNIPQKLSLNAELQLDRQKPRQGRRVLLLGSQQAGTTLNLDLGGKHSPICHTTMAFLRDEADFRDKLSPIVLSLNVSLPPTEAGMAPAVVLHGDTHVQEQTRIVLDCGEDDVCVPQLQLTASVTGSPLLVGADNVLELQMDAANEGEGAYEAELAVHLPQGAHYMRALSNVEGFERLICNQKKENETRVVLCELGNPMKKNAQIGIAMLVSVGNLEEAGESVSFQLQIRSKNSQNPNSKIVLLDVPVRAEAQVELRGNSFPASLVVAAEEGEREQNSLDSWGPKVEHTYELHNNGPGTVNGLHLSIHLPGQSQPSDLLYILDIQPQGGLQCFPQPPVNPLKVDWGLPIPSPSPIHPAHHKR
Chain of Integrin alpha-IIb/beta-3 (P08514 891-1039 limits assumed): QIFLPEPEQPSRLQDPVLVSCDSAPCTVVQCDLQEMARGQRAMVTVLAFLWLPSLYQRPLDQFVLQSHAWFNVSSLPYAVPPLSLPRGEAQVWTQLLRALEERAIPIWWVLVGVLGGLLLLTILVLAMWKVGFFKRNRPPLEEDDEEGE

SMILES | IC50 (Homo sapiens) [nM] | Ki [1] [nM] | other results
CN(C(=O)c1ccc2c(c1)NC(CC(=O)O)C(=O)N(CCc1ccccc1)C2)c1ccc(C(=N)N)cc1 (configuration not stated) | 65 | 1.6 | –
O=C(O)CC1Nc2ccc(C(=O)N3CCC(C4CCNCC4)CC3)cc2CN(CCc2ccccc2)C1=O (configuration not stated) | 20 | 1.5 | inhibition in vivo at 0.3 mg/kg (Canis familiaris [2]): 90%; Time (Canis familiaris [3]): 10 min and 30 min; inhibition in vivo at 0.3 mg/kg (Canis familiaris [4]): 70%; Duration (Canis familiaris [5]): 140 min
CN(CCCC1CCNCC1)C(=O)c1ccc2c(c1)CN(CCc1ccccc1)C(=O)C(CC(=O)O)N2 (configuration not stated) | 60 | 8 | –
N=C(N)c1ccc(NC(=O)c2ccc3c(c2)NC(CC(=O)O)C(=O)N(CCc2ccccc2)C3)cc1 (configuration not stated) | – | 2.8 | –
CN1C(=O)c2ccccc2SSc2ccccc2NC(=O)[C@H](CC(=O)O)NC(=O)CNC(=O)[C@@H]1CCCN=C(N)N [SKF-107260] | 57 | – | –
CN1Cc2cc(C(=O)N3CCC(C4CCNCC4)CC3)ccc2NC(CC(=O)O)C1=O (configuration not stated) | 106 | 4 | inhibition in vivo at 3 mg/kg (Canis familiaris [6]): 90%; inhibition in vivo at 0.3 mg/kg (Canis familiaris [2]): 90%; inhibition in vivo at 0.3 mg/kg (Canis familiaris [7]): 50%; Time (Canis familiaris [3]): 5 min and 10 min; inhibition in vivo at 0.3 mg/kg (Canis familiaris [8]): 60%; Duration (Canis familiaris [5]): 240 min
N=C(N)c1cccc(NC(=O)c2ccc3c(c2)CN(CCc2ccccc2)C(=O)C(CC(=O)O)N3)c1 (configuration not stated) | 380 | 26 | –
